Data on ten molecules can be found in ChEMBL document CHEMBL1153016, “Dopamine- and tyramine-based derivatives of triazenes: activation by tyrosinase and implications for prodrug design” (Eur J Med Chem, 2009).

The nature of data set [1]: Chemical stability in phosphate buffer of pH 7.4 at 10 uM by HPLC analysis. Type of data set: physicochemical. Particulars: pH 7.4, 10 µM. The method in brief: (§1)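 Hydrolysis at 37 °C in pH 7.4 PBS containing 20% DMSO, substrate 10^-5 M. Aliquots analysed by reversed-phase HPLC with UV at 300 nm to give half-life.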
A further data set has as its system tyrosinase. In words: Stability assessed as half life at 50 uM by HPLC analysis in presence of mushroom tyrosinase. Type of data set: ADME. The method in brief: (§2)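 Mushroom tyrosinase at 100U/mL in pH 7.4 phosphate buffer (2.4 mL) with DMSO (0.6 mL), 37 °C. Prodrug added from 10^-2 M stock, final substrate 5 x 10^-5 M, incubated with gentle stirring. Consumption followed by HPLC with UV at 300 nm, giving half-life of activation. Km and Vmax determined; turnover number derived from Vmax.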

The subject of a further data set is Plasma. The experiment in a line: Stability in 80% human plasma at 10 uM by HPLC analysis. Type of data set: ADME, cell-free. The essentials: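 Pooled heparinised human plasma from healthy donors, stored at –70 °C, diluted to 80% (v/v) with pH 7.4 isotonic phosphate buffer. Substrate 10^-5 M, incubated at 37 °C. At intervals, 200 µL aliquots quenched in 400 µL acetonitrile and centrifuged; supernatant analysed by HPLC for substrate and products to give half-life.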

Data set [2] in a line: Apparent partition coefficient in phosphate buffer of pH 7.4 by HPLC analysis. The class given is physicochemical. The method in brief: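 Log Pexp measured at room temperature in 1-octanol/pH 7.4 phosphate buffer, phases mutually pre-saturated. Compound dissolved in octanol and shaken 30 min to equilibrium. Each phase analysed by HPLC, octanol phase first diluted 1:10 in acetonitrile. P taken as the ratio of octanol to buffer peak area.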

Data set [3] addresses T1, Tyrosinase (Agaricus bisporus) (UniProt O42713).
T1 sequence (whole entry): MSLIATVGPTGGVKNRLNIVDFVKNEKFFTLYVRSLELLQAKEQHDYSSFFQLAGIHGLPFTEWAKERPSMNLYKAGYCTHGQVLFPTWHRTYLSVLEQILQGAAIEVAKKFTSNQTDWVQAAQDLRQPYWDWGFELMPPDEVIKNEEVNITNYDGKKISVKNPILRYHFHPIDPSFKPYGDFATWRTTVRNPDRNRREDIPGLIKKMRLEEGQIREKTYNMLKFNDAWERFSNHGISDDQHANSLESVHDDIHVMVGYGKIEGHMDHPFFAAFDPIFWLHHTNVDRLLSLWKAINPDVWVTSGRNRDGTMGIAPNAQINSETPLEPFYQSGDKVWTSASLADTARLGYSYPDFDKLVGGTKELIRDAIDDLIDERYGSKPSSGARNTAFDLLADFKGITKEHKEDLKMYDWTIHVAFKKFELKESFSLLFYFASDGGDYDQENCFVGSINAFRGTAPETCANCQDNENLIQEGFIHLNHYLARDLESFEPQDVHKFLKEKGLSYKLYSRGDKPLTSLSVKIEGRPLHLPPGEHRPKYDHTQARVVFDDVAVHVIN
In words: Binding affinity to Mushroom tyrosinase assessed as compound turnover by HPLC analysis. The method in brief:
as §2

Data set [4] can be described thus: Chemical stability of the assessed as hydrolytic half life in phosphate buffer of pH 7.4 at 10 uM by HPLC analysis. The class given is physicochemical. The method in brief: as §1
Data set [5] can be described thus: Ratio of chemical stability in phosphate buffer of pH 7.4 to chemical stability in human plasma. The class given is ADME.
The species named for the next data set is Homo sapiens. The experiment in a line: Stability assessed as hydrolytic half life in 80% human plasma at 10 uM by HPLC analysis.
Substrate in data set [6]: CN(/N=N/c1ccc(C#N)cc1)C(=O)NCCc1ccc(O)cc1
The experiment in a line: (§3) Activity at mushroom tyrosinase. The following applies: Agaricus bisporus. The essentials:
as §2

Substrate in data set [7]: CCOC(=O)c1ccc(/N=N/N(C)C(=O)NCCc2ccc(O)c(O)c2)cc1
The description is as §3. Particulars: Agaricus bisporus. The essentials:
as §2

With `CC(=O)c1ccc(/N=N/N(C)C(=O)NCCc2ccc(O)cc2)cc1`, the values for the Stability (in [1]; in the data set on Plasma) were 15 days and 2 days, respectively. In the data set on tyrosinase, the half-life (commonly the time in which the quantity being followed falls by half) at 50 µM stood at 0.217 h. For the same molecule, the logD (as a rule, lipophilicity at a set pH, counting ionised and neutral species) in [2] worked out at 3.25.
As to `NCCc1ccc(O)cc1`, the Activity in [3] was found to be 25.9 s⁻¹.
`CC(=O)c1ccc(/N=N/N(C)C(=O)NCCc2ccc(O)c(O)c2)cc1`: the half-life at 10 µM in [4] is 15.1 h; in the data set listed under Homo sapiens, 9.3 h. The Ratio in data set [5] worked out at 1.5. Also, in the data set on tyrosinase, the half-life at 50 µM stood at 0.165 h. In [2], the log distribution coefficient (logD) is 3.24.
Turning to `CCOC(=O)c1ccc(/N=N/N(C)C(=O)NCCc2ccc(O)c(O)c2)cc1`, the half-life at 10 µM was 20.8 h in data set [4] and 14.7 h in the data set listed under Homo sapiens. For the same molecule, in data set [5], the Ratio is 1.5. Moreover, in the data set with tyrosinase, the half-life at 50 µM amounted to 0.102 h. The Activity in [3] is 6 s⁻¹. The logD in data set [2] stood at 3.78.
Consider `Cc1ccc(/N=N/N(C)C(=O)NCCc2ccc(O)cc2)cc1`, for which the half-life at 10 µM in data set [4] was 364 h. For the same molecule, the half-life at 50 µM in the data set on tyrosinase came out at 0.303 h. The same molecule came in with a Stability in the data set with Plasma of 2 days. Besides, the logD in [2] came to 3.9.
Take `CCOC(=O)c1ccc(/N=N/N(C)C(=O)NCCc2ccc(O)cc2)cc1`: the Stability in data set [1] was determined as 15 days. In addition, in the data set with tyrosinase, the half-life at 50 µM is 0.215 h. Also, in [2], the logD worked out at 3.96. Besides, the half-life at 10 µM in the data set listed under Homo sapiens is 71.5 h.
Turning to `CN(/N=N/c1ccc(C#N)cc1)C(=O)NCCc1ccc(O)cc1`, the Stability in data set [1] stood at 15 days; in the data set with Plasma it was 2 days. In addition, in the data set on tyrosinase, the half-life at 50 µM amounted to 0.197 h. In addition, the Activity in data set [3] turned out to be 0.6 s⁻¹. In [2], the log distribution coefficient (logD) is 2.89.
In turn, `Cc1ccc(/N=N/N(C)C(=O)NCCc2ccc(O)c(O)c2)cc1` gave a Stability in [1] of 2 days. Moreover, in [5], the Ratio is listed as 1.5. For the same molecule, the half-life at 50 µM in the data set on tyrosinase came out at 0.14 h. Besides, the log distribution coefficient (logD) in data set [2] stood at 4.17. Further, the half-life at 10 µM in the data set listed under Homo sapiens is 5.66 h.
As to `NCCc1ccc(O)c(O)c1`, in data set [3], the Activity is 439 s⁻¹.

B1: Tyrosinase (Agaricus bisporus), O42713 (protein)
chain: MSLIATVGPTGGVKNRLNIVDFVKNEKFFTLYVRSLELLQAKEQHDYSSFFQLAGIHGLPFTEWAKERPSMNLYKAGYCTHGQVLFPTWHRTYLSVLEQILQGAAIEVAKKFTSNQTDWVQAAQDLRQPYWDWGFELMPPDEVIKNEEVNITNYDGKKISVKNPILRYHFHPIDPSFKPYGDFATWRTTVRNPDRNRREDIPGLIKKMRLEEGQIREKTYNMLKFNDAWERFSNHGISDDQHANSLESVHDDIHVMVGYGKIEGHMDHPFFAAFDPIFWLHHTNVDRLLSLWKAINPDVWVTSGRNRDGTMGIAPNAQINSETPLEPFYQSGDKVWTSASLADTARLGYSYPDFDKLVGGTKELIRDAIDDLIDERYGSKPSSGARNTAFDLLADFKGITKEHKEDLKMYDWTIHVAFKKFELKESFSLLFYFASDGGDYDQENCFVGSINAFRGTAPETCANCQDNENLIQEGFIHLNHYLARDLESFEPQDVHKFLKEKGLSYKLYSRGDKPLTSLSVKIEGRPLHLPPGEHRPKYDHTQARVVFDDVAVHVIN
Turning to B1, the Km – broadly, the concentration of substrate that gives half-maximal velocity – is 310 µM in data set [6] and 710 µM in data set [7]. Also, the Vmax (usually the rate approached at saturating substrate) in data set [6] stood at 0.03 mM/min; in data set [7] it was 0.31 mM/min.
